# Bioassay records as filed in PubChem.
# An excerpt weighted towards active compounds, which were near 1.6% of everything screened.
# TDP2 inh: TDP2 (human) inhibition, absorbance primary screen | O95551 | recombinant TDP2, T5PNP hydrolysis, p-nitrophenol absorbance 415 nm | inhibition, % at 12.8 µM | hit rate 0.34% among 370,000 | AID 720702;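 active = inhibition above the mean of all tested compounds plus 3 SD, set per campaign, cut at about 25% in these data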;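 also: 0% = DMSO with enzyme and 100% = buffer with substrate but no TDP2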
#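 System – recombinant human TDP2 · Quantity – TDP2 enzyme at 120 nM final · Doses – single concentration, 12.8 µM nominal, with 1% DMSO · Incubation – 2 h at 37 °C · Measured by – epi absorbance of p-nitrophenol freed from T5PNP by hydrolysis · Read-out – % inhibition relative to enzyme-containing and enzyme-free wells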
# CTSL1 counter: cathepsin L1 inhibition, PFM18AAP counter-screen | AID 1906 | hit rate 0.49% among 300,000 | recombinant F. hepatica cathepsin L1, Z-Leu-Arg-MCA fluorescence | inhibition, % at 5.96 µM;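 active = inhibition above the mean of all tested compounds plus 3 SD, set per screening campaign, cut at about 17% in these data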;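 also: 0% = plate median of test compound wells and 100% = 1 µM Z-Phe-Ala-diazomethylketone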
# HKDC1 inh: blocks human hexokinase HKDC1 activity | hit rate 0.16% among 340,000 | AID 493160 | inhibition, % at 20 µM | recombinant HKDC1, G6PDH/diaphorase resazurin coupled fluorescence | Q2TB90;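 active = inhibition above about 35% when tested at 20 µM, limit read from the data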;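 also: plate controls were DMSO wells with enzyme for no effect and DMSO wells lacking enzyme for full effect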
#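 Assay system: in-house recombinant HK5 (HKDC1) enzyme. Input: HKDC1 at 5 µg/mL. Medium: Tris pH 8.0 buffer with MgCl2, Tween-20, BSA, BME. Dosing: single 20 µM dose. Schedule: 90 min reaction incubation at room temperature, dark. Signal: resazurin-to-resorufin fluorescence via G6PDH and diaphorase coupling, 525/613 nm. Controls: DMSO-enzyme wells negative, buffer-substituted wells positive.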
# UCH37 inh: inhibitors of human deubiquitinating enzyme UCH37. purified proteasome/UCH37, Ub-AMC cleavage fluorescence. inhibition, % (no concentration beside the values). Q9Y5K5. AID 588478. hit rate 0.33% among 330,000;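 active = mean inhibition over replicate wells above about 20%, limit read from the data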;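 also: 0% = compound-free wells with enzyme and 100% = wells lacking proteasome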
#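 Material: human UCH37 enzyme supplied as purified proteasome complex / Amount: 0.15 nM proteasome as dispensed / Buffer or medium: pH 7.4 Tris-HCl (50 mM) with ovalbumin, ATP-MgCl2, DTT / Times: preincubation 30 min, reaction 25 min, room temperature / Technique: AMC fluorescence from Ub-AMC cleavage, excitation 355 nm, emission 460 nm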
# GSTO1 counter: counter-screen for RBBP9 inhibitors: inhibitors of human GSTO1; P78417; recombinant GSTO1, activity-based probe fluorescence polarization; inhibition, % at 5.96 µM; hit rate 1.1% among 300,000; AID 1974;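 active = inhibition above the campaign mean inhibition plus 3 SD, cut at about 35% in these data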;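 also: 0% = GSTO1-1 with DMSO and 100% = wells lacking GSTO1-1 enzyme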
# Target sequence (P78417 whole entry, looked up): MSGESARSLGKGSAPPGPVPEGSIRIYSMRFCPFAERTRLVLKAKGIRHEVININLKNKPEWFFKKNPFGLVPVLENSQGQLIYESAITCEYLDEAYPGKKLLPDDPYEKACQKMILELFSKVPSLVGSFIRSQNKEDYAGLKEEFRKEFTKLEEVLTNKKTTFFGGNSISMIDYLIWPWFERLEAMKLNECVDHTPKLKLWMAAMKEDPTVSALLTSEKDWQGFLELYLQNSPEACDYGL
# PAD4 FP inh: PAD4 (human) enzyme inhibition; recombinant PAD4, RCA probe fluorescence polarization; inhibition, % at 6.36 µM; hit rate 0.41% among 330,000; AID 485272;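 active = percent inhibition above a cutoff equal to the mean of all tested compounds plus 3 SD, cut at about 15% in these data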;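 also: 0% = PAD4 with RCA probe and DMSO and 100% = probe without PAD4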
# An asterisk follows results filed as active; x = not tested or not shown.
SMILES,TDP2 inh,CTSL1 counter,HKDC1 inh,UCH37 inh,GSTO1 counter,PAD4 FP inh
CCS(=O)(=O)N1CCCC(C(=O)NCC2CCCO2)C1 (centres undefined),4,-1,-8,31*,-4,4
CC[n+]1c(/C=C/N(C)c2ccccc2)oc2ccc(F)cc21,11,-1,-11,24*,17,-6
CC1=C(C#N)C(=O)NC(=O)/C1=C\c1ccc(-c2cc(C)c(C)cc2[N+](=O)[O-])o1,22,x,23,20*,x,x
CC(=NNc1ccc([N+](=O)[O-])cc1)c1ccco1,x,x,x,1,x,x
CC(/C=C/C=C/c1ccccc1)=NNC(=O)c1cccnc1,x,x,x,24*,x,x
CC(C)[C@H](NC(=O)OCc1ccccc1)C(=O)NC(C=O)Cc1ccccc1 (some centres undefined),x,113*,0,2,7,3
Cc1cc(/C=N/NC(N)=S)c(C)n1-c1ccc(Br)cc1,5,42*,-1,x,1,-7
Cc1c(/C(O)=C2/C(=O)C(=O)N(CCN3CCOCC3)C2c2cccnc2)cnn1-c1ccccc1 (centres undefined),-13,2,-4,22*,-2,-3
COc1ccccc1C(=O)Nc1ccccc1SC(=O)c1ccccc1OC,0,-3,-2,6,-4,80*
CC(=NNC(=O)c1ccco1)c1ccc(Br)s1,x,x,x,5,x,x
COc1cc(C=NN2CCOCC2)ccc1OC(=O)c1ccco1,x,x,x,0,x,x
COc1cc(C(=O)NCC(=O)NN=Cc2ccccn2)cc(OC)c1OC,x,x,x,2,x,x
O=c1c(=Cc2cccn2-c2ccccc2)sc2nc3ccccc3n12,x,x,x,-13,x,x
CCCCNC(=S)NN=Cc1ccc(OCC(=O)Nc2c(C)cc(C)cc2C)c(OC)c1,x,x,x,1,x,x
Cc1ccc(C=NNC(=O)CSc2nc3ccccc3c(=O)n2-c2ccccc2C)s1,x,x,x,6,x,x
CCSc1nnc([C@H](Cc2ccccc2)NC(=O)OC(C)(C)C)o1,-6,1,-8,2,2,-2
O=C(Nc1ccccc1)c1ccc(CN2CCc3ccccc3C2)cc1,2,3,-1,0,-7,-3
C[C@@H]1O[C@@H](O[C@H]2[C@H](O)[C@@H](O)[C@H](Oc3c(-c4ccc(O)cc4)oc4cc(O)cc(O)c4c3=O)O[C@@H]2CO)[C@H](O)[C@H](O)[C@H]1O,-2,x,0,0,x,-1
Cc1ccc(N(CC(=O)N2CCN(C3CCCCC3)CC2)S(=O)(=O)c2cccnc2)cc1,11,18*,2,7,4,-1
O=C(O)COc1ccccc1C=NNc1ccc(S(=O)(=O)N2CCOCC2)cc1[N+](=O)[O-],x,x,x,23*,x,x
Cc1ccc(C2(C)NC(=O)N(CC(=O)Nc3cc(C)on3)C2=O)cc1 (centres undefined),-5,-5,-11,1,6,-2
CN(C1=C(N2CCOCC2)C(=O)c2ccccc2C1=O)c1ccccc1,-2,62*,-2,7,7,7
CC(C)Cn1c(N)c(C(=O)COC(=O)/C=C/c2cccs2)c(=O)n(C)c1=O,13,0,-2,1,-3,-3
COC1(OC)C(=NO)C(=NO)CCC1O (centres undefined),x,x,x,1,x,x
COc1cc(C=NNC(=O)c2ccc(C)nc2)ccc1OC(=O)c1ccc2c(c1)OCO2,x,x,x,-2,x,x
SMILES,TDP2 inh,CTSL1 counter,HKDC1 inh,UCH37 inh,GSTO1 counter,PAD4 FP inh
CCc1cc2c(SCC(=O)O)ncnc2s1,15,-2,-13,1,-4,2
Cc1ccc(N2C(=O)CCSC23C(=O)Nc2ccccc23)cc1 (centres undefined),-1,-3,-6,3,-13,2
CC(C)Oc1ccc(C=NNC(=O)C2CCCN2S(=O)(=O)c2ccc(Cl)cc2)cc1 (centres undefined),x,x,x,6,x,x
CC(=NNc1ccc(Cl)c(C(=O)O)c1)c1ccc(N2CCOCC2)cc1,x,x,x,13,x,x
COC(CN(C(=O)CCl)C(C(=O)NC1CCCC(C)C1C)c1ccc(C)cc1)OC (centres undefined),x,61*,-8,22*,30,2
Nc1nc(NC(=O)c2ccc(F)cc2)ns1,6,-1,4,27*,13,9
COc1cc(C(=O)Nc2ccccn2)cc(OC)c1OC,1,18*,-1,-2,6,-1
COc1ccc(-n2c(=O)c3c4c(sc3n3c(=S)[nH]nc23)CCC4)cc1,1,17*,16,3,6,0
CC(C)CCNc1nc(-c2ccco2)c2c(c1C#N)CCCC2,2,19*,7,-442,-5,-3
